According to ChEMBL document CHEMBL1145471, “Small molecule regulators of autophagy identified by an image-based high-throughput screen” (Proc Natl Acad Sci U S A, 2007):
Calls of active or inactive are those of the source. No cut-off for these calls is given here.

Columns and labels:
[1] = test system: H4; test: Effect on FYVE-RFP+ vesicle intensity per cell in human H4 cells after 2 hrs relative to control; type: functional; design: concentration or dose not given beside the values
Method in brief: (§1)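 H4 cells stably expressing FYVE-RFP (H4-FYVE), grown in DMEM with 10% FBS, penicillin/streptomycin and 2 mM L-glutamine at 37°C, 5% CO2, seeded in 96-well plates and exposed to compound. Fixed in 4% paraformaldehyde, nuclei stained with 3 μg/ml DAPI, FYVE-RFP+ vesicles quantified by high-throughput fluorescence microscopy against DMSO control. Triplicate wells, mean ± SD.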

[2] = test system: H4; test: Increase in long-lived protein degradation in human H4 cells after 1 hr relative to control; type: functional; design: concentration or dose not given beside the values
[3] = test system: H4; test: Increase in long-lived protein degradation in human H4 cells after 4 hrs relative to control; type: functional; design: concentration or dose not given beside the values
[4] = test system: H4; test: Increase in long-lived protein degradation in human H4 cells after 24 hrs relative to control; type: functional; design: concentration or dose not given beside the values
[5] = test system: H4; test: Effect on FYVE-RFP+ vesicle intensity per cell in human H4 cells after 8 hrs relative to control; type: functional; design: concentration or dose not given beside the values; method in brief: as §1
[6] = test system: H4; test: Increase in light chain 3-GFP+ autophagosome vesicle intensity per cell in human H4 cells at 2.1 uM after 24 hrs by high throughput fluorescence microscopy relative to control; type: functional
[7] = test system: H4; test: Increase in long-lived protein degradation in human H4 cells after 2 hrs relative to control; type: functional; design: concentration or dose not given beside the values
[8] = test system: H4; test: Increase in light chain 3-GFP+ autophagosome vesicle area per cell in human H4 cells at 2.1 uM after 24 hrs by high throughput fluorescence microscopy relative to control; type: functional
[9] = test system: H4; test: Induction of light chain 3-GFP level in human H4 cells at 2.1 uM after 24 hrs by high throughput fluorescence microscopy relative to control; type: functional
[10] = test system: H4; test: Increase in light chain 3-GFP+ autophagosome vesicle number per cell in human H4 cells at 2.1 uM after 24 hrs by high throughput fluorescence microscopy relative to control; type: functional
Method in brief: (§2)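 H4 cells stably expressing LC3-GFP were grown in DMEM with 10% FBS and 2 mM L-glutamine at 37°C, 5% CO2. They were exposed to each compound for 24 h, with DMSO as negative and rapamycin as positive control. Cells were then fixed in 4% paraformaldehyde and stained with 3 μg/ml DAPI. High-throughput fluorescence imaging scored LC3-GFP spot number, size and intensity, expressed relative to DMSO. Mean ± SD of triplicates; experiments repeated three times.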

[11] = test system: H4; test: Effect on FYVE-RFP+ vesicle intensity per cell in human H4 cells after 4 hrs relative to control; type: functional; design: concentration or dose not given beside the values; method in brief: as §1
[12] = molecular target: T1, Serine/threonine-protein kinase mTOR (Homo sapiens, UniProt P42345); test: Effect on mTOR phosphorylation in human H4 cells at 8.3 uM after 4 hrs; type: cell-based
Method in brief: (§3)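 H4 cells exposed to compound for 4 h. Lysates analysed by Western blot with anti-phospho and anti-total mTOR antibodies, with actin as loading control. Rapamycin served as reference.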

[13] = test system: H4; test: Increase in FYVE-RFP+ vesicle intensity per cell in human H4 cells after 8 hrs relative to control; type: functional; design: concentration or dose not given beside the values; method in brief: as §1
[14] = test system: H4; test: Increase in light chain 3-GFP+ autophagosome vesicle number per cell in human H4 cells at 8.3 uM after 24 hrs by high throughput fluorescence microscopy relative to control; type: functional; method in brief: as §2
[15] = test system: H4; test: Increase in light chain 3-GFP+ autophagosome vesicle area per cell in human H4 cells at 8.3 uM after 24 hrs by high throughput fluorescence microscopy relative to control; type: functional
Method in brief: (§4)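 H4 cells stably expressing LC3-GFP, seeded in 96-well plates and exposed to compound for 24 h; screening concentrations were 3–12 μM, with rapamycin 0.22 μM and bafilomycin A1 0.40 μM. Cells fixed in 4% paraformaldehyde and stained with 3 μg/ml DAPI. Number, size and intensity of LC3-GFP spots measured by high-throughput fluorescence microscopy and expressed as percent of DMSO-treated wells. Rapamycin was the positive control. Triplicate wells, mean ± SD; experiments repeated three times.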

[16] = test system: H4; test: Induction of light chain 3-GFP level in human H4 cells at 8.3 uM after 24 hrs by high throughput fluorescence microscopy relative to control; type: functional
Method in brief: (§5)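 H4 cells stably expressing LC3-GFP, grown in DMEM with 10% FBS, penicillin/streptomycin and 2 mM L-glutamine at 37°C, 5% CO2. Cells were seeded in 96-well plates and exposed to library compounds at 3–12 μM for 24 h, then fixed in 4% paraformaldehyde and stained with 3 μg/ml DAPI. LC3-GFP spot number, size and intensity were measured by high-throughput fluorescence microscopy and expressed relative to DMSO. Triplicates, mean ± SD.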

[17] = test system: H4; test: Increase in ratio of light chain 3 subunit 2 to light chain 3 subunit 1 in human H4 cells at 8.3 uM after 4 hrs by Western blot; type: functional, cell-based
Method in brief: (§6)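 H4 cells were treated with each compound for 4 h, then lysed. Lysates were immunoblotted with anti-LC3 antibody, with actin as loading control. LC3II and LC3I bands were compared as an LC3II/LC3I ratio.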

[18] = test system: H4; test: Increase in FYVE-RFP+ vesicle intensity per cell in human H4 cells after 4 hrs relative to control; type: functional; design: concentration or dose not given beside the values; method in brief: as §1
[19] = test system: H4; test: Reduction of poly(Q) level in human H4 cells expressing EGFP-Q79-HA after 24 hrs; type: functional, cell-based
Method in brief: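 H4 cells were transiently transfected with an EGFP-Q79-HA expression vector. The medium was replaced 6 h after transfection and compounds were added. Poly(Q) was detected with anti-HA antibody.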

[20] = test system: H4; test: Increase in light chain 3-GFP+ autophagosome vesicle intensity per cell in human H4 cells at 8.3 uM after 24 hrs by high throughput fluorescence microscopy relative to control; type: functional; method in brief: as §2
[21] = test system: H4; test: Increase in FYVE-RFP+ vesicle intensity per cell in human H4 cells after 2 hrs relative to control; type: functional; design: concentration or dose not given beside the values; method in brief: as §1
[22] = molecular target: T1, Serine/threonine-protein kinase mTOR; test: Effect on mTOR phosphorylation in human H4 cells at 4.8 uM after 4 hrs; type: cell-based; method in brief: as §3
[23] = test system: H4; test: Increase in ratio of light chain 3 subunit 2 to light chain 3 subunit 1 in human H4 cells at 4.8 uM after 4 hrs by Western blot; type: functional, cell-based; method in brief: as §6
[24] = test system: H4; test: Increase in light chain 3-GFP+ autophagosome vesicle area per cell in human H4 cells at 4.8 uM after 24 hrs by high throughput fluorescence microscopy relative to control; type: functional; method in brief: as §4
[25] = test system: H4; test: Increase in light chain 3-GFP+ autophagosome vesicle intensity per cell in human H4 cells at 4.8 uM after 24 hrs by high throughput fluorescence microscopy relative to control; type: functional; method in brief: as §2
[26] = test system: H4; test: Increase in light chain 3-GFP+ autophagosome vesicle number per cell in human H4 cells at 4.8 uM after 24 hrs by high throughput fluorescence microscopy relative to control; type: functional; method in brief: as §2
[27] = test system: H4; test: Induction of light chain 3-GFP level in human H4 cells at 4.8 uM after 24 hrs by high throughput fluorescence microscopy relative to control; type: functional; method in brief: as §5
[28] = test system: H4; test: Induction of light chain 3-GFP level in human H4 cells at 6.6 uM after 24 hrs by high throughput fluorescence microscopy relative to control; type: functional; method in brief: as §5
[29] = test system: H4; test: Increase in light chain 3-GFP+ autophagosome vesicle intensity per cell in human H4 cells at 6.6 uM after 24 hrs by high throughput fluorescence microscopy relative to control; type: functional; method in brief: as §2
[30] = test system: H4; test: Increase in light chain 3-GFP+ autophagosome vesicle number per cell in human H4 cells at 6.6 uM after 24 hrs by high throughput fluorescence microscopy relative to control; type: functional; method in brief: as §2
[31] = test system: H4; test: Increase in light chain 3-GFP+ autophagosome vesicle area per cell in human H4 cells at 6.6 uM after 24 hrs by high throughput fluorescence microscopy relative to control; type: functional; method in brief: as §4
[32] = test system: H4; test: Increase in ratio of light chain 3 subunit 2 to light chain 3 subunit 1 in human H4 cells at 5.3 uM after 4 hrs by Western blot; type: functional, cell-based; method in brief: as §6
[33] = test system: H4; test: Induction of light chain 3-GFP level in human H4 cells at 5.3 uM after 24 hrs by high throughput fluorescence microscopy relative to control; type: functional
Method in brief: (§7)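 H4 cells stably expressing LC3-GFP, kept in DMEM/10% FBS at 37°C, 5% CO2, were seeded in 96-well plates and exposed to compound for 24 h. Cells were then fixed in 4% paraformaldehyde and stained with 3 μg/ml DAPI. Automated fluorescence microscopy scored the number, size and intensity of LC3-GFP spots. Values are percent of DMSO wells, in triplicate, mean ± SD. Rapamycin served as positive control.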

[34] = molecular target: T1, Serine/threonine-protein kinase mTOR; test: Effect on mTOR phosphorylation in human H4 cells at 5.3 uM after 4 hrs; type: cell-based; method in brief: as §3
[35] = test system: H4; test: Increase in light chain 3-GFP+ autophagosome vesicle area per cell in human H4 cells at 5.3 uM after 24 hrs by high throughput fluorescence microscopy relative to control; type: functional
Method in brief: (§8)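 H4 cells stably expressing LC3-GFP, seeded in 96-well plates and exposed to compound for 24 h; fixed in 4% paraformaldehyde, nuclei stained with 3 μg/ml DAPI. Automated fluorescence microscopy scored number, size and intensity of LC3-GFP spots; values expressed relative to DMSO-treated wells, rapamycin positive control. Triplicate wells, mean ± SD; experiments repeated three times.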

[36] = test system: H4; test: Increase in light chain 3-GFP+ autophagosome vesicle number per cell in human H4 cells at 5.3 uM after 24 hrs by high throughput fluorescence microscopy relative to control; type: functional; method in brief: as §7
[37] = test system: H4; test: Increase in light chain 3-GFP+ autophagosome vesicle intensity per cell in human H4 cells at 5.3 uM after 24 hrs by high throughput fluorescence microscopy relative to control; type: functional; method in brief: as §8
[38] = test system: H4; test: Increase in light chain 3-GFP+ autophagosome vesicle area per cell in human H4 cells at 5.8 uM after 24 hrs by high throughput fluorescence microscopy relative to control; type: functional; method in brief: as §4
[39] = test system: H4; test: Increase in light chain 3-GFP+ autophagosome vesicle intensity per cell in human H4 cells at 5.8 uM after 24 hrs by high throughput fluorescence microscopy relative to control; type: functional; method in brief: as §2
[40] = test system: H4; test: Induction of light chain 3-GFP level in human H4 cells at 5.8 uM after 24 hrs by high throughput fluorescence microscopy relative to control; type: functional; method in brief: as §5
[41] = test system: H4; test: Increase in light chain 3-GFP+ autophagosome vesicle number per cell in human H4 cells at 5.8 uM after 24 hrs by high throughput fluorescence microscopy relative to control; type: functional; method in brief: as §2

Structure (SMILES)	Activity [1]	Activity [2]	Activity [3]	Activity [4]	Activity [5]	Activity [7]	Activity [11]	Activity [13]	Activity [18]	Activity [19]	Activity [21]	further results
C/C=C/C[C@@H](C)[C@@H](O)[C@H]1C(=O)N[C@@H](CC)C(=O)N(C)CC(=O)N(C)[C@@H](CC(C)C)C(=O)N[C@@H](C(C)C)C(=O)N(C)[C@@H](CC(C)C)C(=O)N[C@@H](C)C(=O)N[C@H](C)C(=O)N(C)[C@@H](CC(C)C)C(=O)N(C)[C@@H](CC(C)C)C(=O)N(C)[C@@H](C(C)C)C(=O)N1C [CYCLOSPORINE]	73.62%	114.15%	101.74%	104.28%	55.82%	117.39%	71.69%	–	–	–	–	Activity [6]: 178.79%; Activity [8]: 181.14%; Activity [9]: 159.64%; Activity [10]: 155.88%
CN1CCN(CCCN2c3ccccc3Sc3ccc(C(F)(F)F)cc32)CC1 [TRIFLUOPERAZINE]	–	76.62%	109%	124.78%	–	105.6%	–	94.28%	111.52%	Dose-dependent effect	136.58%	Activity [12]: inactive; Activity [14]: 364.24%; Activity [15]: 520.24%; Activity [16]: 105.72%; Activity [17]: Active; Activity [20]: 1010.35%
COC(=O)C1=C(C)NC(C)=C(C(=O)OCCN(C)Cc2ccccc2)C1c1cccc([N+](=O)[O-])c1 (centres undefined) [NICARDIPINE]	–	84.62%	122.6%	121.03%	–	126.59%	–	104.77%	112.51%	–	132.05%	Activity [22]: inactive; Activity [23]: Active; Activity [24]: 197.46%; Activity [25]: 229.64%; Activity [26]: 169.02%; Activity [27]: 131.58%
CCCNCC(O)COc1ccccc1C(=O)CCc1ccccc1 (centres undefined) [PROPAFENONE]	114.69%	114.56%	99.78%	102.73%	62.87%	113.22%	78.75%	–	–	–	–	Activity [28]: 99.88%; Activity [29]: 385.97%; Activity [30]: 210.4%; Activity [31]: 271.21%
O=C1NCN(c2ccccc2)C12CCN(CCCC(c1ccc(F)cc1)c1ccc(F)cc1)CC2 [FLUSPIRILENE]	–	93.82%	144.79%	145.5%	–	143.17%	–	108.53%	142.15%	Dose-dependent effect	224.98%	Activity [32]: Active; Activity [33]: 143.3%; Activity [34]: inactive; Activity [35]: 532.51%; Activity [36]: 309.6%; Activity [37]: 1593.16%
CCN(CC)CCCCCCCCOC(=O)c1cc(OC)c(OC)c(OC)c1	89.59%	106.69%	109.05%	95.47%	78.64%	124.85%	74.72%	–	–	–	–	Activity [38]: 201.59%; Activity [39]: 229.5%; Activity [40]: 145.22%; Activity [41]: 170.87%
